{"source": "ChEMBL document CHEMBL3392953", "about": "“Synthesis and biological evaluation of furanoallocolchicinoids” (J Med Chem, 2015)", "key": {"ASPC1 [1]": {"tested_on": "ASPC1", "assay": "Cytotoxicity against human AsPC1 cells after 72 hrs by MTT assay", "assay_type": "functional, cell-based", "conditions": "ASPC1, 72 h", "procedure,_shortened": "(§1)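 Cells seeded at 3x10^5 cells/mL 24 h before assay (HEK293, AsPC-1 in DMEM; Jurkat, W1308 in RPMI-1640; 10% FCS, 2-ME). Tenfold dilutions from […] to 1 nM added; untreated cells as controls. 72 h incubation, MTT 250 µg/ml added for last 6 h, formazan dissolved in DMSO, OD read. IC50 from titration curves; inhibition index = 1 − OD(treated)/OD(control).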"}, "Jurkat [2]": {"tested_on": "Jurkat", "assay": "Growth inhibition of human Jurkat cells at 100 uM after 72 hrs by MTT assay", "assay_type": "functional", "conditions": "read-out: GI"}, "HEK293 [3]": {"tested_on": "HEK293", "assay": "Cytotoxicity against HEK293 cells after 72 hrs by MTT assay", "assay_type": "functional, cell-based", "conditions": "Homo sapiens, HEK293, 72 h", "procedure,_shortened": "as §1"}, "HEK293 [4]": {"tested_on": "HEK293", "assay": "Growth inhibition of HEK293 cells at 100 uM after 72 hrs by MTT assay", "assay_type": "functional", "conditions": "Homo sapiens, HEK293, 72 h; read-out: GI"}, "[5]": {"assay": "Cytotoxicity against mouse W1308 cells after 72 hrs by MTT assay", "assay_type": "functional, cell-based", "conditions": "W1308, 72 h", "procedure,_shortened": "as §1"}, "ASPC1 [6]": {"tested_on": "ASPC1", "assay": "Growth inhibition of human AsPC1 cells at 100 uM after 72 hrs by MTT assay", "assay_type": "functional", "conditions": "ASPC1, 72 h, read-out: GI"}, "Jurkat [7]": {"tested_on": "Jurkat", "assay": "Cytotoxicity against human Jurkat cells after 72 hrs by MTT assay", "assay_type": "functional, cell-based", "procedure,_shortened": "as §1"}, "[8]": {"assay": "Growth inhibition of mouse W1308 cells at 100 uM after 72 hrs by MTT assay", "assay_type": "functional", "conditions": "W1308, 72 h, read-out: GI"}}, "note": "pIC50: −log10 of the molar value."}
{"smiles": "COc1cc2c(c(OC)c1OC)-c1cc3cc(CCO)oc3cc1[C@@H](NC(C)=O)CC2", "values": [{"measurement": "pIC50", "setting": "ASPC1 [1]", "value": 5.70}, {"measurement": "inhibition of growth at 100 µM", "setting": "Jurkat [2]", "value": 50, "unit": "%"}, {"measurement": "pIC50", "setting": "HEK293 [3]", "value": 6.00}, {"measurement": "inhibition of growth at 100 µM", "setting": "HEK293 [4]", "value": 50, "unit": "%"}, {"measurement": "pIC50", "setting": "[5]", "value": 6.00}, {"measurement": "inhibition of growth at 100 µM", "setting": "ASPC1 [6]", "value": 50, "unit": "%"}, {"measurement": "pIC50", "setting": "Jurkat [7]", "value": 6.00}, {"measurement": "inhibition of growth at 100 µM", "setting": "[8]", "value": 50, "unit": "%"}]}
